# Assay results reported in ChEMBL document CHEMBL4428117, “Discovery of novel free fatty acid receptor 1 agonists bearing triazole core via click chemistry” (Bioorg Med Chem, 2016).
# Experiments:
# [1] = target: Free fatty acid receptor 1 (Homo sapiens) (UniProt O14842); test: Agonist activity at human FFA1 receptor expressed in CHO cells assessed as intracellular calcium influx at 100 nM measured for 90 sec by Fluo-4-AM dye based FLIPR assay relative to control; type: functional, cell-based
# Method in brief: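 CHO cells stably expressing human FFA1 (NM_005303), 15 K cells/well, grown 12 h at 37 °C in 5% CO2, then HBSS wash. Ca2+ signal read by FLIPR for 90 s after addition. Activity = (test − vehicle)/(10 µM γ-linolenic acid − vehicle) × 100; mean of three independent experiments.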
# [2] = 1-octanol-phosphate buffer distribution coefficient, log D of compound at 100 uM at pH 7.4 after 24 hrs by HPLC based shake flask method; type: physicochemical
# Method in brief: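 Final concentration 100 µM, diluted from 10 mM DMSO stock, in 1:1 0.01 M phosphate buffer pH 7.4 and 1-octanol. Shaken 700 rpm for 24 h, then 1 h phase separation. Octanol phase diluted ×10 before HPLC, buffer phase injected directly, each in duplicate. LogD = octanol/buffer peak area at 254 nm, corrected with two calibration points; three independent experiments.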
# Mus musculus [3] = test: Hypoglycemic effect in normal ICR mouse assessed as decrease in plasma glucose level at 50 mg/kg, po administered as single dose 30 mins prior to glucose challenge by OGTT relative to control; type: functional, organism-based; settings: TDE = time-dependent effect
# Method in brief: (§1)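 Ten-week-old male ICR mice, fasted 12 h, randomized n = 6 per group. Single oral dose in 0.5% CMC given 30 min before oral glucose 3 g/kg. Tail-vein blood glucose measured by test strips at −30, 0, 15, 30, 45, 60 and 120 min; AUC0-2h calculated; mean ± SEM, Student's t-test vs vehicle.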
# Mus musculus [4] = test: Hypoglycemic effect in normal ICR mouse assessed as decrease in blood glucose AUC (0 to 2 hrs) at 50 mg/kg, po administered as single dose 30 mins prior to glucose challenge by OGTT relative to control; type: functional; design: scale not given: the % may be the effect or the level left; method in brief: as §1
# Mus musculus [5] = test: Hypoglycemic effect in fasting STZ-induced type-2 diabetic C57BL/6 mouse assessed as decrease in blood glucose AUC (0 to 2 hrs) at 20 mg/kg, po administered as single dose 30 mins prior to glucose challenge measured by OGTT relative to control; type: functional; design: scale not given: the % may be the effect or the level left
# Method in brief: (§2)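 Male C57BL/6 mice on high-fat diet (45% kcal fat) for 4 weeks, then STZ 80 mg/kg i.p., then high-fat diet another 4 weeks. Fasting glucose ≥11.1 mmol/L taken as diabetic. Fasted 12 h, n = 6 per group. Oral dose in 0.5% CMC 30 min before oral glucose 2 g/kg. Tail-vein glucose by test strips at −30, 0, 15, 30, 45, 60 and 120 min; AUC0-2h; mean ± SEM.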
# Mus musculus [6] = test: Hypoglycemic effect in fasting STZ-induced type-2 diabetic C57BL/6 mouse assessed as decrease in blood glucose AUC (0 to 2 hrs) at 50 mg/kg, po administered as single dose 30 mins prior to glucose challenge by OGTT relative to control; type: functional; design: scale not given: the % may be the effect or the level left; method in brief: as §2
# Free fatty acid receptor 1 (Homo sapiens), sequence (O14842 whole entry): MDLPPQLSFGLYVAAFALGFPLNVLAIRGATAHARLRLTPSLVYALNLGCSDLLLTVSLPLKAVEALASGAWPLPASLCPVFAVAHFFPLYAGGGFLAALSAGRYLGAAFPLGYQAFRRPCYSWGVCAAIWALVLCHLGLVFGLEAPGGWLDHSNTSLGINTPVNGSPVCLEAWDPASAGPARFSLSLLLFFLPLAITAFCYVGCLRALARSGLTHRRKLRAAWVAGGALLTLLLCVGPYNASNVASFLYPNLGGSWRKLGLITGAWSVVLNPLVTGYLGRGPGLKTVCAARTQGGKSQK
Activity [1] [%],"logD at 24 h, 100 µM [2]",SMILES,also measured
26.1,1.37,O=C(O)COc1ccc(OCc2cn(-c3ccc(Cl)cc3)nn2)cc1F,Activity (Mus musculus [3]): Tde
22.7,,O=C(O)COc1ccc(OCc2cn(-c3cccc(Cl)c3)nn2)cc1F,
7.62,,CCOc1ccc(-n2cc(COc3ccc(OCC(=O)O)c(F)c3)nn2)cc1,
19.4,,O=C(O)COc1ccc(OCc2cn(-c3ccc(Cl)cc3)nn2)cc1,
11.8,,Cc1cccc(-n2cc(COc3ccc(OCC(=O)O)cc3)nn2)c1,
4.53,,CC(C)(C)c1ccc(-n2cc(COc3ccc(OCC(=O)O)c(F)c3)nn2)cc1,
19.4,,COc1cccc(-n2cc(COc3ccc4c(c3)OCC4CC(=O)O)nn2)c1 (stereo unspecified),
16.4,0.89,Cc1ccc(-n2cc(COc3ccc(OCC(=O)O)cc3)nn2)cc1,
5.83,-0.23,O=C(O)COc1ccc(OCc2cn(-c3ccccc3)nn2)cc1F,
24.4,0.52,COc1cccc(-n2cc(COc3ccc(OCC(=O)O)c(F)c3)nn2)c1,Activity (Mus musculus [3]): Tde
11.3,,O=C(O)COc1ccc(OCc2cn(-c3ccccc3Cl)nn2)cc1F,
13.8,,O=C(O)COc1ccc(OCc2cn(-c3ccc(F)cc3)nn2)cc1,
0.64,,O=C(O)COc1ccc(OCc2cn(-c3ccccc3)nn2)cc1,
0.76,,O=C(O)CC1COc2cc(OCc3cn(-c4ccccc4)nn3)ccc21 (stereo unspecified),
20.4,0.92,O=C(O)COc1ccc(OCc2cn(-c3ccc(F)cc3)nn2)cc1F,

# Continued, compound first:
SMILES,Activity [1] [%],"logD at 24 h, 100 µM [2]",also measured
O=C(O)CC1COc2cc(OCc3cn(-c4c(Cl)cccc4Cl)nn3)ccc21 (stereo unspecified),21.7,1.96,
O=C(O)CC1COc2cc(OCc3cn(-c4ccccc4F)nn3)ccc21 (stereo unspecified),6.69,,
O=C(O)CC1COc2cc(OCc3cn(-c4ccc(OCc5ccccc5)cc4)nn3)ccc21 (stereo unspecified),3.67,,
O=C(O)COc1ccc(OCc2cn(-c3c(Cl)cccc3Cl)nn2)cc1F,29.7,2.16,Activity (Mus musculus [4]): 17.7%; Activity (Mus musculus [3]): Tde
O=C(O)CC1COc2cc(OCc3cn(-c4ccc(Cl)cc4)nn3)ccc21 (stereo unspecified),24.7,,Activity (Mus musculus [3]): Tde
O=C(O)CC1COc2cc(OCc3cn(-c4cccc(Cl)c4)nn3)ccc21 (stereo unspecified),22.8,1.09,
COc1ccccc1-n1cc(COc2ccc(OCC(=O)O)c(F)c2)nn1,14.6,,
O=C(O)CC1COc2cc(OCc3cn(-c4ccccc4Cl)nn3)ccc21 (stereo unspecified),9.34,,
Cc1cc(OCCCS(C)(=O)=O)cc(C)c1-c1cccc(COc2ccc3c(c2)OC[C@H]3CC(=O)O)c1 [FASIGLIFAM],,,Activity (Mus musculus [5]): 32.5%
Cc1ccc(Cl)cc1-n1cc(COc2ccc(OCC(=O)O)c(F)c2)nn1,36.1,1.95,Activity (Mus musculus [4]): 21.4%; Activity (Mus musculus [6]): 14.2%; Activity (Mus musculus [3]): Tde
Cc1ccc(Cl)cc1-n1cc(COc2ccc3c(c2)OCC3CC(=O)O)nn1 (stereo unspecified),33.8,2.08,Activity (Mus musculus [4]): 16.8%; Activity (Mus musculus [3]): Tde
